Compound activity as filed in PubChem BioAssay.
CHO parental Ca = ATP-evoked calcium signal inhibitors, parental CHO, primary screen, counter-screen for OX1R antagonist project, cell-based, fluorescence, Fluo-8 calcium dye; parental CHO-K1, ATP-induced calcium, Fluo-8 fluorescence; inhibition, % at 5.6 µM; 330,000 compounds, 0.63% hits;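 active means inhibition above that plate's mean sample inhibition plus 3 SD, cut at about 26% in these data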;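 further: 0% = ATP-challenged DMSO wells and 100% = DMSO wells without ATP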
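Test system: untransfected parental CHO cell line. Compound: one dose, 5.6 µM nominal. Detection: intracellular calcium via Fluo-8 no-wash fluorescent dye. Measure: % inhibition. Benchmarks: ATP-challenged DMSO wells low, unchallenged DMSO wells high.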
OX1R antag-1 = OX1R (HCRTR1) antagonists, primary screen, fluorescence, CHO/OX1R cells, Fluo-8 calcium, orexin A | Orexin/Hypocretin receptor type 1 (Homo sapiens), O43613 | Fluo-8 calcium fluorescence | inhibition, % at 5 µM | 330,000 compounds, 0.43% hits;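 active means inhibition above its plate's threshold, mean inhibition of all tested compounds on the plate plus 3 SD, cut at about 37% in these data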;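 further: 0% = orexin A challenge wells and 100% = SB-334867-A antagonist wells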
OX1R antag-2 = antagonists of human orexin 1 receptor (OX1R) | inhibition, % at 6.6 µM | 330,000 compounds, 1.8% hits | OX1R-expressing cells, FRET antagonist read-out | Orexin/Hypocretin receptor type 1 (Homo sapiens), O43613 | AID 485270, 2010; in the data active means inhibition mostly above about 38%, no sharp cut-off; inactive means mostly below about 40%;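 further: 0% = agonist challenge alone and 100% = reference antagonist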
TAAR1 agonist = human TAAR1 agonists, primary screen, Fluo-8 calcium fluorescence, CHO RD-HGA16 cells; 360,000 compounds, 0.99% hits; Trace amine-associated receptor 1 (Homo sapiens), Q96RJ0; activation, % at 3 µM; vehicle wells 0%, saturating PEA agonist 100%;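 active means activation above the mean activation of all test compounds in the run plus 3 SD, cut at about 38% in these data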
Target sequence (Q96RJ0 whole entry, looked up): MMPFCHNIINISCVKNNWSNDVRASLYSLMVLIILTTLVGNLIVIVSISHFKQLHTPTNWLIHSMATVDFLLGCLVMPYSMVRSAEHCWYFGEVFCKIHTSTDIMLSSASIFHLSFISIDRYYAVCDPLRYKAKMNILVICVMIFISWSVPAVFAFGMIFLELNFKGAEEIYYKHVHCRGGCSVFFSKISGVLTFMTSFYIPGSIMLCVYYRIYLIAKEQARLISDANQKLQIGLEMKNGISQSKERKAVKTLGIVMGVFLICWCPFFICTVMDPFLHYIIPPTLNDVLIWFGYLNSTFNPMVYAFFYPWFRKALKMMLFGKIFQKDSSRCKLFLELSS
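Test system: RD-HGA16 (CHO) cells co-expressing Gα16 and hTAAR1 | Doses: Single dose, 3 µM | Schedule: 17-24 h seeding, 75 min 37 °C dye, 30 min RT | Evaluation: % activation from peak over basal fluorescence ratio, DMSO-to-PEA scaled | Technique: Kinetic Fluo-8 calcium fluorescence | Benchmarks: Low control DMSO, high control PEA (EC100)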
GalR3 antag = GalR3 antagonists in HEK293 cells, primary screen, cell-based, fluorescence readout; Galanin receptor type 3 (Homo sapiens), O60755; HEK293 GalR3-CNG cAMP membrane potential fluorescence; galR3 body fused to GalR1 C-terminus; inhibition, % at 3 µM; 360,000 compounds, 0.44% hits;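 active means inhibition above the screen-wide average plus 3 SD, cut at about 13% in these data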;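 further: forskolin and galanin both at EC90 stimulate the cells; cAMP rise reported by CNG channel membrane potential dye signal; 0% = forskolin plus galanin with DMSO and 100% = forskolin alone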
Target sequence (O60755 1-299 limits assumed): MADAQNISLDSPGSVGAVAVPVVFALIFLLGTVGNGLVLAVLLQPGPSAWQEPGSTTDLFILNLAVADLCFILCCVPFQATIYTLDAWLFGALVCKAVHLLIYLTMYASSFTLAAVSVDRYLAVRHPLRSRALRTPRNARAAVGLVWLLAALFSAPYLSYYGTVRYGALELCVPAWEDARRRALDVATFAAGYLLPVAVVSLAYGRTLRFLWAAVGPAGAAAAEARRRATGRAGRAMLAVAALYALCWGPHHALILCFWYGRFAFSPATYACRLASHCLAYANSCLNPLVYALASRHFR
TAAR1 antagonist = human TAAR1 antagonists, primary screen, Fluo-8 calcium fluorescence, CHO RD-HGA16 cells | Trace amine-associated receptor 1 (Homo sapiens), Q96RJ0 | antagonist | inhibition, % at 3 µM | 360,000 compounds, 1.5% hits;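 active means inhibition above a per-plate cutoff, the mean inhibition of test compounds on that plate plus 3 SD, cut at about 49% in these data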;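 further: 0% = DMSO plus EC80 beta-PEA response and 100% = DMSO alone without agonist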
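Test system – hTAAR1-expressing CHO RD-HGA16 cells, Gα16-coupled · Reagent – β-PEA at EC80 concentration, post-compound challenge · Compound dosing – 3 µM, single point · Timing – 140 s kinetic read after compound, 140 s after agonist · Detection – Fluo-8 intracellular calcium dye fluorescence, real-time kinetic reads · Control set – DMSO and EC80 PEA controls · Repeats – n of 1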
* marks the source's active call; other numbers are inactive results; . = no result given. In the library only some 4.3% were active in any assay of this set; here they are far more common.

SMILES	CHO parental Ca	OX1R antag-1	OX1R antag-2	TAAR1 agonist	GalR3 antag	TAAR1 antagonist
O=C(Nc1ccncc1)c1cncc(Br)c1	-11	-15	10	3	8	-12
Cc1c(C(=O)OCc2nc3ccsc3c(=O)[nH]2)oc2ccccc12	-21	1	49*	0	-1	-5
CCc1cccc(C)c1NC(=O)COC(=O)Cc1ccccc1	.	.	.	0	-8	11
COc1cccc(OCC(=O)Nc2cc(Cl)ccc2Oc2ccccc2)c1	40*	-16	19	4	-6	21
CCCN1CCCCC(NC(=O)c2ccc3ccccc3c2)C1=O (stereo not drawn)	.	.	.	0	-2	-11
CN(N=Nc1nc[nH]c1C(N)=O)C1CCCCC1	.	.	.	1	-8	-14
O=C(N/N=C/c1ccc([N+](=O)[O-])o1)C1CCCC1	8	-16	91*	-1	-2	8
CC(=O)Nc1ccc(S(=O)(=O)N(C)CC(=O)OCC(=O)NCc2ccco2)cc1	-2	-16	5	3	-3	4
COC(=O)c1cc(NC(=O)Nc2ccccc2)ccc1Cl	49*	31	38	26	-6	54*
COc1ccc(-c2c[n+]3c(n2-c2ccccc2)CCCCC3)cc1	6	-3	13	1	-2	-3
CN1C(=O)C(CC(=O)Nc2ccc(F)cc2)N(CCCc2ccccc2)C1=S (stereo not drawn)	4	48*	52	26	0	16
Cc1cccc(C(=O)OCC(=O)N2CCCCCC2)c1	-7	-13	7	12	1	1
Oc1nc(Nc2cccc(Cl)c2)sc1/C=C1\C=Nc2ccccc21	-7	-12	67	-2	-10	54*
[O-][N+]1=c2ccc(Nc3ccccc3)cc2=NC12CCCCC2	-19	-10	47*	6	-6	3
COc1ccc(C(=O)Nc2cccc3c2CCCC3)c(OC)c1	-38	18	57*	5	-1	-20
COc1cc(NC(=O)c2ccccc2-c2ccccc2)cc(OC)c1	-17	-9	57*	1	0	-14
Nc1c(C(=O)c2ccccc2)oc2ccc(Br)cc12	-32	24	59*	20	-2	19
C[C@H](NS(=O)(=O)c1c(Cl)cccc1Cl)C(=O)NNC(=O)COc1ccccc1F	-7	-9	0	1	-3	-3
COc1ccc(CCNCc2ccc(OCc3ccccc3)cc2)cc1	-15	-31	9	44*	-10	-9
O=C(ONC1=NCCCCC1)c1ccc([N+](=O)[O-])cc1	-10	3	50*	8	6	-3
COCCCn1c(=N)c(C(=O)NCc2ccc3c(c2)OCO3)cc2c(=O)n3ccccc3nc21	-12	-18	59*	-2	-5	15
CCCCS(=O)(=O)N1C2=NC(C(=O)OCC)=C(C(=O)OCC)C3N(Cc4ccc(Br)cc4)c4ccccc4[C@]23C[C@H]1C(=O)OC (stereo partly drawn)	.	.	.	1	-1	-23
COc1ncc(-c2ccc3c(c2)S(=O)(=O)c2cccc(C(=O)O)c2C3=O)cn1	7	-1	38*	2	-4	3
Nc1cc(-c2cccc(Br)c2)nn1Cc1ccccc1	-10	0	16	0	-4	11
COc1ccc(NC(=O)CN(C)C(=O)c2cc(-c3ccco3)nc3ccccc23)cc1	-19	28	12	13	-4	36
SMILES	CHO parental Ca	OX1R antag-1	OX1R antag-2	TAAR1 agonist	GalR3 antag	TAAR1 antagonist
COC(=O)c1ccc(COc2cc(C)ccc2C)o1	12	6	-2	4	-8	-7
Cn1ncc(Cl)c1C(=O)Nc1sc2c(c1C(N)=O)CCC2	-24	13	76*	3	-7	-21
CCc1ccc(Cn2nnc(C(=O)Nc3cccc(C)c3)c2N)cc1	-9	3	4	21	2	21
Cc1noc(C)c1C(=O)N(CC(=O)Nc1ccc(Cl)c(C(F)(F)F)c1)Cc1ccco1	-6	6	-3	7	-4	-3
O=S1(=O)CC(N2CCCCC2)CN1Cc1ccc(F)cc1 (stereo not drawn)	.	.	.	1	-7	-1
COc1ccc2cc(Br)ccc2c1CC(=O)NC(C)(C)C	54*	-3	61	0	-1	-27
COc1cccc(/C=C/C(=O)N(C)CC(=O)Nc2ccc(Cl)c(C(F)(F)F)c2)c1	4	-8	7	4	-2	-11
CC(=O)Nc1ncc(Cc2cc(Cl)ccc2Cl)s1	-7	-22	70*	21	1	-6
O=C(c1cc2cc(F)ccc2[nH]1)N1CCC(Cc2ccccc2)CC1	-22	-10	9	2	-9	8
Clc1cccc(-c2nc(NCCCN3CCOCC3)c3ccccc3n2)c1	-22	-6	0	16	2	29
O=C(c1ccc(S(=O)(=O)c2cccc(Cl)c2)c([N+](=O)[O-])c1)N1CCN(c2ccccn2)CC1	33*	4	43	10	0	-2
CCCNC(=O)c1ccc2c(c1)S(=O)(=O)c1ccccc1C2=O	-13	-25	74*	2	0	-2
COc1ccc2c(c1OC)C(=O)OC2N1C(=O)CC[C@H]1C(=O)Nc1ccc(F)cc1F (stereo partly drawn)	-12	-16	6	2	-6	-18
O=C(Cc1ccccc1)NCC(=O)N/N=C/c1ccc([N+](=O)[O-])s1	-1	-17	52*	2	-9	3
Cc1c(C2(O)CCCCC2)[nH]c2ccc(C(F)(F)F)cc12	57*	47	53*	8	-4	28
COc1ccccc1-c1cccc(-c2nc(C(=O)Nc3nccs3)cc3c2[C@@H](CCO)N(C(C)=O)C3)c1	.	.	.	20	-7	54*
CC1Cc2ccccc2N1C(=O)CCNS(=O)(=O)c1cccc2nsnc12 (stereo not drawn)	-27	5	60*	6	2	2
